In ChEMBL document CHEMBL1151448, “Comparative antianaerobic activities of doripenem determined by MIC and time-kill analysis” (2008):
Converted amounts (≈) assume the structure as drawn.

Tests used:
Assay type in all cases: functional
Fusobacterium varium = test: Antimicrobial activity against Fusobacterium varium isolated from intra-abdominal infection and pelvic inflammatory disease patients after 48 hrs by agar dilution method
Procedure, shortened: (§1)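 CLSI agar dilution on brucella blood agar supplemented with laked sheep blood, hemin and vitamin K. Inocula of about 1 × 10^5 CFU/spot were applied by Steers replicator, and plates were incubated 48 h at 35°C in an anaerobic glove box. MIC was the concentration giving marked growth reduction versus the anaerobic control plate. QC strains were included each run, and β-lactamase was detected by Cefinase disk.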

Clostridium perfringens [1] = test: Antimicrobial activity against Clostridium perfringens isolated from intra-abdominal infection and pelvic inflammatory disease patients after 48 hrs by agar dilution method
Procedure, shortened: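 CLSI agar dilution on brucella blood agar supplemented with laked sheep blood, hemin and vitamin K. Inoculum about 1 × 10^5 CFU/spot, applied by Steers replicator. Plates incubated 48 h at 35°C in an anaerobic glove box. MIC is the concentration giving marked growth reduction versus the anaerobic control plate. Standard QC strains included in each run.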

[2] = system: Parabacteroides distasonis; test: Antimicrobial activity against beta lactamase-positive Bacteroides distasonis isolated from intra-abdominal infection and pelvic inflammatory disease patients after 48 hrs by agar dilution method; procedure, shortened: as §1
[3] = system: Clostridium paraputrificum; test: Antimicrobial activity against Clostridium paraputrificum isolated from intra-abdominal infection and pelvic inflammatory disease patients after 48 hrs by agar dilution method; procedure, shortened: as §1
[4] = system: Peptostreptococcus anaerobius; test: Antimicrobial activity against Peptostreptococcus anaerobius isolated from intra-abdominal infection and pelvic inflammatory disease patients after 48 hrs by agar dilution method; procedure, shortened: as §1
[5] = system: Porphyromonas asaccharolytica; test: Antimicrobial activity against Porphyromonas asaccharolyticus isolated from intra-abdominal infection and pelvic inflammatory disease patients after 48 hrs by agar dilution method; procedure, shortened: as §1
Fusobacterium nucleatum [6] = test: Antimicrobial activity against beta lactamase-positive Fusobacterium nucleatum isolated from intra-abdominal infection and pelvic inflammatory disease patients after 48 hrs by agar dilution method; procedure, shortened: as §1
[7] = system: Bacteroides thetaiotaomicron; test: Antimicrobial activity against beta lactamase-positive Bacteroides thetaiotaomicron isolated from intra-abdominal infection and pelvic inflammatory disease patients after 48 hrs by time kill analysis
Procedure, shortened: (§2)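 The MIC was read by inspecting macrodilution time-kill tubes. Vials held prereduced brucella broth with 5% laked horse blood cells, hemin 5 μg/ml and vitamin K1 1 μg/ml. Final inoculum was 10^6–10^7 CFU/ml, prepared inside the anaerobe chamber. Vials were incubated 48 h at 35°C in a shaking water bath.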

Clostridium cadaveris = test: Antimicrobial activity against Clostridium cadaveris isolated from intra-abdominal infection and pelvic inflammatory disease patients after 48 hrs by agar dilution method; procedure, shortened: as §1
Porphyromonas gingivalis = test: Antimicrobial activity against Porphyromonas gingivalis isolated from intra-abdominal infection and pelvic inflammatory disease patients after 48 hrs by agar dilution method; procedure, shortened: as §1
Prevotella intermedia [8] = test: Antimicrobial activity against beta lactamase-positive Prevotella intermedia isolated from intra-abdominal infection and pelvic inflammatory disease patients after 48 hrs by time kill analysis; procedure, shortened: as §2
[9] = system: Bacteroides thetaiotaomicron; test: Antimicrobial activity against beta lactamase-positive Bacteroides thetaiotaomicron isolated from intra-abdominal infection and pelvic inflammatory disease patients after 48 hrs by agar dilution method; procedure, shortened: as §1
Prevotella corporis = test: Antimicrobial activity against beta lactamase-positive Prevotella corporis isolated from intra-abdominal infection and pelvic inflammatory disease patients after 48 hrs by agar dilution method; procedure, shortened: as §1
Finegoldia magna [10] = test: Antimicrobial activity against Finegoldia magna isolated from intra-abdominal infection and pelvic inflammatory disease patients after 48 hrs by agar dilution method; procedure, shortened: as §1
Prevotella bivia = test: Antimicrobial activity against beta lactamase-positive Prevotella bivia isolated from intra-abdominal infection and pelvic inflammatory disease patients after 48 hrs by agar dilution method; procedure, shortened: as §1
Parvimonas micra = test: Antimicrobial activity against Micromonas micros isolated from intra-abdominal infection and pelvic inflammatory disease patients after 48 hrs by agar dilution method; procedure, shortened: as §1
Phocaeicola vulgatus = test: Antimicrobial activity against beta lactamase-positive Bacteroides vulgatus isolated from intra-abdominal infection and pelvic inflammatory disease patients after 48 hrs by agar dilution method; procedure, shortened: as §1
Fusobacterium mortiferum = test: Antimicrobial activity against beta lactamase-positive Fusobacterium mortiferum isolated from intra-abdominal infection and pelvic inflammatory disease patients after 48 hrs by agar dilution method; procedure, shortened: as §1
[11] = system: Peptoniphilus asaccharolyticus; test: Antimicrobial activity against Peptoniphilus asaccharolyticus isolated from intra-abdominal infection and pelvic inflammatory disease patients after 48 hrs by agar dilution method; procedure, shortened: as §1
Prevotella disiens = test: Antimicrobial activity against beta lactamase-positive Prevotella disiens isolated from intra-abdominal infection and pelvic inflammatory disease patients after 48 hrs by agar dilution method; procedure, shortened: as §1
[12] = system: Enterocloster clostridioformis; test: Antimicrobial activity against Clostridium clostridioforme isolated from intra-abdominal infection and pelvic inflammatory disease patients after 48 hrs by agar dilution method; procedure, shortened: as §1
Anaerococcus prevotii = test: Antimicrobial activity against Anaerococcus prevotii isolated from intra-abdominal infection and pelvic inflammatory disease patients after 48 hrs by agar dilution method; procedure, shortened: as §1
[13] = system: Fusobacterium necrophorum; test: Antimicrobial activity against Fusobacterium necrophorum isolated from intra-abdominal infection and pelvic inflammatory disease patients after 48 hrs by agar dilution method; procedure, shortened: as §1
[14] = system: Paeniclostridium sordellii; test: Antimicrobial activity against Clostridium sordellii isolated from intra-abdominal infection and pelvic inflammatory disease patients after 48 hrs by agar dilution method; conditions: Paraclostridium sordellii; procedure, shortened: as §1
Prevotella intermedia [15] = test: Antimicrobial activity against beta lactamase-positive Prevotella intermedia isolated from intra-abdominal infection and pelvic inflammatory disease patients after 48 hrs by agar dilution method; procedure, shortened: as §1
Prevotella denticola = test: Antimicrobial activity against beta lactamase-positive Prevotella denticola isolated from intra-abdominal infection and pelvic inflammatory disease patients after 48 hrs by agar dilution method; procedure, shortened: as §1
Bacteroides fragilis [16] = test: Antimicrobial activity against beta lactamase-positive Bacteroides fragilis isolated from intra-abdominal infection and pelvic inflammatory disease patients after 48 hrs by agar dilution method; procedure, shortened: as §1
Fusobacterium nucleatum [17] = test: Antimicrobial activity against beta lactamase-positive Fusobacterium nucleatum isolated from intra-abdominal infection and pelvic inflammatory disease patients after 48 hrs by time kill analysis; procedure, shortened: as §2
[18] = system: Prevotella melaninogenica; test: Antimicrobial activity against beta lactamase-positive Prevotella melaninogenica isolated from intra-abdominal infection and pelvic inflammatory disease patients after 48 hrs by agar dilution method; procedure, shortened: as §1
Finegoldia magna [19] = test: Antimicrobial activity against beta lactamase-positive Finegoldia magna isolated from intra-abdominal infection and pelvic inflammatory disease patients after 48 hrs by time kill analysis; procedure, shortened: as §2
[20] = system: Paraclostridium bifermentans; test: Antimicrobial activity against Clostridium bifermentans isolated from intra-abdominal infection and pelvic inflammatory disease patients after 48 hrs by agar dilution method; procedure, shortened: as §1
Clostridioides difficile [21] = test: Antimicrobial activity against Clostridium difficile isolated from intra-abdominal infection and pelvic inflammatory disease patients after 48 hrs by time kill analysis
Procedure, shortened: (§3)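 Macrodilution in prereduced brucella broth with 5% laked horse blood cells, 5 μg/ml hemin and 1 μg/ml vitamin K1. Final inoculum 10^6 to 10^7 CFU/ml, prepared inside the anaerobe chamber. Vials incubated 48 h at 35°C in a shaking water bath. MIC read by inspecting the time-kill tubes, alongside an antibiotic-free growth control.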

Bacteroides ovatus = test: Antimicrobial activity against beta lactamase-positive Bacteroides ovatus isolated from intra-abdominal infection and pelvic inflammatory disease patients after 48 hrs by agar dilution method; procedure, shortened: as §1
Anaerococcus tetradius = test: Antimicrobial activity against Anaerococcus tetradius isolated from intra-abdominal infection and pelvic inflammatory disease patients after 48 hrs by agar dilution method; procedure, shortened: as §1
[Clostridium] innocuum = Antimicrobial activity against Clostridium innocuum isolated from intra-abdominal infection and pelvic inflammatory disease patients after 48 hrs by agar dilution method; procedure, shortened: as §1
Prevotella nigrescens = test: Antimicrobial activity against beta lactamase-positive Prevotella nigrescens isolated from intra-abdominal infection and pelvic inflammatory disease patients after 48 hrs by agar dilution method; procedure, shortened: as §1
Prevotella buccae = test: Antimicrobial activity against beta lactamase-positive Prevotella buccae isolated from intra-abdominal infection and pelvic inflammatory disease patients after 48 hrs by agar dilution method; conditions: Segatella buccae; procedure, shortened: as §1
Clostridium perfringens [22] = test: Antimicrobial activity against Clostridium perfringens isolated from intra-abdominal infection and pelvic inflammatory disease patients after 48 hrs by time kill analysis; procedure, shortened: as §3
Porphyromonas levii = test: Antimicrobial activity against Porphyromonas levii isolated from intra-abdominal infection and pelvic inflammatory disease patients after 48 hrs by agar dilution method; procedure, shortened: as §1
Bacteroides fragilis [23] = test: Antimicrobial activity against beta lactamase-positive Bacteroides fragilis isolated from intra-abdominal infection and pelvic inflammatory disease patients after 48 hrs by time kill analysis; procedure, shortened: as §2
Thomasclavelia ramosa = test: Antimicrobial activity against Clostridium ramosum isolated from intra-abdominal infection and pelvic inflammatory disease patients after 48 hrs by agar dilution method; procedure, shortened: as §1
Clostridioides difficile [24] = test: Antimicrobial activity against Clostridium difficile isolated from intra-abdominal infection and pelvic inflammatory disease patients after 48 hrs by agar dilution method; procedure, shortened: as §1

Structure (SMILES): Cc1ncc([N+](=O)[O-])n1CCO [METRONIDAZOLE]
- MIC50 (Fusobacterium varium): 0.25 µg/mL (≈ 1.46 µM)
- MIC90 (Fusobacterium varium): 0.5 µg/mL (≈ 2.92 µM)
- MIC50 (Clostridium perfringens [1]): 1 µg/mL (≈ 5.84 µM)
- MIC90 (Clostridium perfringens [1]): 2 µg/mL (≈ 11.7 µM)
- MIC [2]: 1 µg/mL (≈ 5.84 µM)
- MIC50 [2]: 1 µg/mL (≈ 5.84 µM)
- MIC90 [2]: 1 µg/mL (≈ 5.84 µM)
- MIC [3]: 0.5 µg/mL (≈ 2.92 µM)
- MIC50 [4]: 0.5 µg/mL (≈ 2.92 µM)
- MIC90 [4]: 1 µg/mL (≈ 5.84 µM)
- MIC [5]: ≤ 0.125 µg/mL
- MIC (Fusobacterium nucleatum [6]): ≤ 0.125 µg/mL
- MIC50 (Fusobacterium nucleatum [6]): ≤ 0.125 µg/mL
- MIC90 (Fusobacterium nucleatum [6]): ≤ 0.125 µg/mL
- MIC [7]: 1 µg/mL (≈ 5.84 µM)
- MIC (Clostridium cadaveris): 0.25 µg/mL (≈ 1.46 µM)
- MIC (Porphyromonas gingivalis): ≤ 0.125 µg/mL
- MIC (Prevotella intermedia [8]): 0.5 µg/mL (≈ 2.92 µM)
- MIC50 [9]: 1 µg/mL (≈ 5.84 µM)
- MIC90 [9]: 1 µg/mL (≈ 5.84 µM)
- MIC50 (Prevotella corporis): 0.5 µg/mL (≈ 2.92 µM)
- MIC90 (Prevotella corporis): 1 µg/mL (≈ 5.84 µM)
- MIC50 (Finegoldia magna [10]): 0.5 µg/mL (≈ 2.92 µM)
- MIC90 (Finegoldia magna [10]): 1 µg/mL (≈ 5.84 µM)
- MIC50 (Prevotella bivia): 2 µg/mL (≈ 11.7 µM)
- MIC90 (Prevotella bivia): 2 µg/mL (≈ 11.7 µM)
- MIC50 (Parvimonas micra): 0.25 µg/mL (≈ 1.46 µM)
- MIC90 (Parvimonas micra): 0.5 µg/mL (≈ 2.92 µM)
- MIC50 (Phocaeicola vulgatus): 0.5 µg/mL (≈ 2.92 µM)
- MIC90 (Phocaeicola vulgatus): 1 µg/mL (≈ 5.84 µM)
- MIC (Fusobacterium mortiferum): ≤ 0.125 µg/mL
- MIC50 (Fusobacterium mortiferum): ≤ 0.125 µg/mL
- MIC90 (Fusobacterium mortiferum): ≤ 0.125 µg/mL
- MIC50 [11]: 1 µg/mL (≈ 5.84 µM)
- MIC90 [11]: 1 µg/mL (≈ 5.84 µM)
- MIC (Prevotella disiens): 0.5 µg/mL (≈ 2.92 µM)
- MIC50 (Prevotella disiens): 0.5 µg/mL (≈ 2.92 µM)
- MIC90 (Prevotella disiens): 2 µg/mL (≈ 11.7 µM)
- MIC [12]: ≤ 0.125 µg/mL
- MIC (Anaerococcus prevotii): 0.25 µg/mL (≈ 1.46 µM)
- MIC [13]: ≤ 0.125 µg/mL
- MIC50 [13]: ≤ 0.125 µg/mL
- MIC90 [13]: ≤ 0.125 µg/mL
- MIC [14]: 0.5 µg/mL (≈ 2.92 µM)
- MIC50 (Prevotella intermedia [15]): 0.5 µg/mL (≈ 2.92 µM)
- MIC90 (Prevotella intermedia [15]): 2 µg/mL (≈ 11.7 µM)
- MIC50 (Prevotella denticola): 0.5 µg/mL (≈ 2.92 µM)
- MIC90 (Prevotella denticola): 1 µg/mL (≈ 5.84 µM)
- MIC50 (Bacteroides fragilis [16]): 1 µg/mL (≈ 5.84 µM)
- MIC90 (Bacteroides fragilis [16]): 1 µg/mL (≈ 5.84 µM)
- MIC (Fusobacterium nucleatum [17]): 0.016 µg/mL (≈ 0.0935 µM)
- MIC50 [18]: 0.5 µg/mL (≈ 2.92 µM)
- MIC90 [18]: 1 µg/mL (≈ 5.84 µM)
- MIC (Finegoldia magna [19]): 1 µg/mL (≈ 5.84 µM)
- MIC [20]: 0.25 µg/mL (≈ 1.46 µM)
- MIC (Clostridioides difficile [21]): 0.5 µg/mL (≈ 2.92 µM)
- MIC50 (Bacteroides ovatus): 1 µg/mL (≈ 5.84 µM)
- MIC90 (Bacteroides ovatus): 2 µg/mL (≈ 11.7 µM)
- MIC50 (Anaerococcus tetradius): 2 µg/mL (≈ 11.7 µM)
- MIC50 ([Clostridium] innocuum): 1 µg/mL (≈ 5.84 µM)
- MIC50 (Prevotella nigrescens): 0.5 µg/mL (≈ 2.92 µM)
- MIC90 (Prevotella nigrescens): 1 µg/mL (≈ 5.84 µM)
- MIC50 (Prevotella buccae): 1 µg/mL (≈ 5.84 µM)
- MIC90 (Prevotella buccae): 1 µg/mL (≈ 5.84 µM)
- MIC (Clostridium perfringens [22]): 2 µg/mL (≈ 11.7 µM)
- MIC (Porphyromonas levii): ≤ 0.125 µg/mL
- MIC (Bacteroides fragilis [23]): 2 µg/mL (≈ 11.7 µM)
- MIC50 (Thomasclavelia ramosa): 2 µg/mL (≈ 11.7 µM)
- MIC50 (Clostridioides difficile [24]): 0.5 µg/mL (≈ 2.92 µM)
- MIC90 (Clostridioides difficile [24]): 0.5 µg/mL (≈ 2.92 µM)
